# Results of several laboratories.
# Protocols differ between the studies behind these lines.
# Target: Serine/threonine-protein kinase pim-2 (PIM2, Homo sapiens, UniProt Q9P1W9)
Structure (SMILES),test,setting,endpoint,result
Cc1nc(N2CC[C@@H](O)C2)ncc1-c1cc(C(F)(F)F)cc2[nH]ncc12,"binding, competition with immobilised ligand",1 µM,remaining binding,89%
COc1cc(Nc2cnc(C#N)c(O[C@H](C)CN(C)C)n2)ncc1-c1cnn(C)c1,"enzyme activity, inhibitor, radiometric",1 µM,remaining activity,98%
CO[C@@H](C)c1c(Nc2ccc([C@H](N(C)C(=O)C3CCS(=O)(=O)CC3)C(F)(F)F)cc2)cnc2cc(Cl)nn12,"cell-free assay, competition with immobilised ligand",1 µM,remaining binding,100%
O=C(CSc1nc2nccnc2c(=O)n1CCc1ccccc1)Nc1nccs1,"enzyme activity, inhibitor",10 µM,inhibition,-5%
COc1ccc2c(c1)O[C@@H](c1ccc(OC)c(OC)c1)C[C@H]2NC(=O)C1(c2ccc3c(c2)OC(F)(F)O3)CC1,"cell-free assay, competition with immobilised ligand",1 µM,remaining binding,100%
COc1cc(Nc2c(C#N)cnc3cc(OCCCN4CCN(C)CC4)c(OC)cc23)c(Cl)cc1Cl,cell-free assay,0.5 µM,remaining signal,111%
C=CC(=O)Nc1cc(Nc2nccc(Nc3cc(Cl)c(F)cc3C(C)(C)O)n2)c(OC)cc1N1CC[C@@H](N(C)C)C1,"enzyme activity, inhibitor",1 µM,inhibition,16%
O=C(Nc1cnn(-c2csc(C(=O)NC3COC3)c2)c1)Nc1c(F)cccc1Cl,"enzyme activity, inhibitor",5 µM,remaining activity,129%
FC(F)(F)Oc1cccc(-c2cnc3ccc(-c4ccncc4)nn23)c1,"enzyme activity, inhibitor, radiometric",5 µM,activity vs control,83%
CCCS(=O)(=O)Nc1ccc(F)c(C(=O)c2c[nH]c3ncc(-c4ccc(Cl)cc4)cc23)c1F,"enzyme activity, inhibitor",1 µM,inhibition,< 10%
CC(C)(C)C(=O)c1sc(NC2CCCCC2)nc1N,"enzyme activity, inhibitor",10 µM,remaining activity,109%
CC/C(=N\NC(=O)NCc1cccc(O)c1)c1ccc(O)c(C)c1O,"enzyme activity, inhibitor",0.1 µM,inhibition,-5%
CCN(CC)c1ccc(C2=NNC(=O)CC2C)cc1[N+](=O)[O-] (stereo not drawn),"enzyme activity, inhibitor",10 µM,remaining activity,108%
Cc1ccc(C(=O)NCc2ccsc2)cc1C#Cc1cn(C(C)C)c2ncnc(N)c12,"enzyme activity, inhibitor",1 µM,activity vs control,92%
COc1cc(Cl)c(C(=O)N[C@@H](CN[C@H]2CC[C@@H](N)CC2)Cc2ccc(C#N)cc2)cc1-c1ccc(CN[C@H](C)c2ccc(C)cc2)o1,"enzyme activity, inhibitor",1 µM,remaining activity,92%
Cc1c(NC(=O)c2cc(C(N)=O)nc3cc(F)ccc23)c(C(F)(F)F)nn1Cc1ccc(C#N)cc1,"cell-free assay, competition with immobilised ligand",1 µM,remaining binding,94%
CC(C)(O)[C@H]1CC[C@H](Nc2ccc3ncc(-c4cccc(C(F)(F)F)c4)n3n2)CC1,"enzyme activity, inhibitor",1 µM,remaining activity,29.8%
CC(C)CC(=O)N1CCc2nc(-c3ccc(Br)cc3)nc(N(C)Cc3ccccc3)c2C1,"cell-free assay, competition with immobilised ligand",0.1 µM,remaining binding,100%
Cc1ccc(NC(=O)c2ccc(CN3CCN(C)CC3)cc2)cc1Nc1nc(-c2cccnc2)cs1,cell-free assay,0.5 µM,remaining signal,118%
Cn1nc(C(F)(F)F)cc1-c1cnc(N2CCc3cc(S(=O)(=O)Nc4c(F)cc(Cl)cc4F)cc(N4CCCC4=O)c32)nc1,"cell-free assay, competition with immobilised ligand",1 µM,remaining binding,100%
FC(F)c1nc2ccccc2n1-c1nc(N2CCOCC2)nc(N2CCOCC2)n1,"enzyme activity, inhibitor",10 µM,remaining activity,92%
